{"source": "paper PMC4681442", "about": "(Angewandte Chemie (International ed. in English), 2015)", "key": {"[1]": {"tested_on": "A2780 cells", "test": "Cell viability", "type": "cell-based", "conditions": "CDDP without adding D-1, 72 h", "outline": "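MTT assay (mitochondrial reductase activity) in cisplatin-sensitive A2780 and cisplatin-resistant A2780cis cells. Cells were incubated 72 h with precursor alone, cisplatin alone, or both together. Viability was expressed relative to untreated control, with significance thresholds p≤0.001 and p≤0.0001.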"}, "[2]": {"tested_on": "HS-5 cells", "test": "Cytotoxicity to HS-5 cells", "type": "cell-based", "conditions": "cisplatin (Figure S16)"}, "[3]": {"tested_on": "SKOV3 cells", "test": "Cell viability", "type": "cell-based", "conditions": "CDDP 6 μg/mL alone"}, "[4]": {"tested_on": "PC-12 cells", "conditions": "cisplatin; cited from earlier work"}}, "data": [{"smiles": "[NH2][Pt]([NH2])([Cl])[Cl]", "note": "[CDDP, cisplatin]", "values": [{"measurement": "cell viability of A2780", "setting": "[1]", "value": "about 38%"}, {"measurement": "inhibition of HS-5 cells", "setting": "[2]", "value": "significantly inhibits"}, {"measurement": "inhibition of SKOV3 cells", "setting": "[3]; 72 h (Figure 2A)", "value": 48, "unit": "%"}, {"measurement": "cell death of SKOV3 cells", "setting": "[3]; 72 h, control experiment with 3", "value": "about 40%"}, {"measurement": "inhibition of PC-12 cells", "setting": "[4]", "value": "significantly inhibits"}]}]}
